pIC50: −log10 of the molar value. Active and inactive are the calls of the source. The calls are words filed in the database; no cut-off is given here.
Legend:
MCF7 [1] = assay: Induction of reactive oxygen species generation in human MCF7 cells assessed as decrease in cell viability at 1 to 10 uM in presence of N-acetyl cysteine after 48 hrs by alamarBlue assay; assay type: functional, cell-based
Summary of the method: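 MCF-7 cells seeded at 2.5×10^4 cells/mL, left overnight to adhere. After 23 h, pre-treated 1 hr with NAC (1 mM; 100 mM stock in sterile water), then compound for 48 h at 37 °C in 5% CO₂. alamarBlue added 5 h before endpoint, fluorescence ex 544/em 590 nm, blank subtracted. Viability as % of ethanol vehicle control, mean of three independent experiments.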

MCF7 [2] = assay: Induction of reactive oxygen species generation in human MCF7 cells assessed as decrease in cell viability at 10 uM in presence of N-acetyl cysteine after 48 hrs by alamarBlue assay; assay type: functional, cell-based
Summary of the method: (§1)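 MCF-7 cells were seeded at 2.5×10^4 cells/mL and left to adhere. They were pre-treated 1 h with N-acetyl cysteine (1 mM) or Trolox (100 μM), then exposed to test agents for 48 h. Viability was measured by alamarBlue fluorescence as % of ethanol vehicle control. Mean of three independent experiments.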

MCF7 [3] = assay: Cell cycle arrest in human MCF7 cells assessed as G0/G1 phase accumulation at 10 uM after 24 hrs by propidium iodide staining based flow cytometry; assay type: functional
Summary of the method: (§2)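 MCF-7 cells were seeded at 1×10^5 cells/mL and treated after 24 h with 5, 10 or 20 μM or 0.1% ethanol for 24 or 48 h. Cells were pooled, fixed in ice-cold 70% ethanol at −20 °C for 24 h, then stained with RNase A and propidium iodide for 30 min at 37 °C in the dark. Flow cytometry used FL-2, ≥10,000 gated cells, and sub-G1/G0G1/G2/M were scored by DNA content. Mean ± SEM of three; one-way ANOVA with Dunnett's test.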

MCF7 [4] = assay: Induction of apoptosis in human MCF7 cells assessed as downregulation of Bcl2 expression at 10 uM after 48 hrs by Western blot method; assay type: functional, cell-based
Summary of the method: (§3)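 MCF-7 cells were seeded at 5×10^5 cells/flask and exposed to 10 μM, vehicle (0.1% ethanol) or no treatment for 48 or 72 h. Cells were lysed in RIPA buffer with protease/phosphatase inhibitors, and equal protein (by BCA) was run on 12% SDS-PAGE. Blots were probed overnight at 4 °C for Bcl-2 (1:500) or Mcl-1 (1:1000), with GAPDH as loading control and ECL detection. Three independent experiments.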

MCF7 [5] = assay: Antiproliferative activity in human MCF7 cells assessed as cell viability after 48 hrs by alamarBlue assay; assay type: functional, cell-based; conditions: MCF7, 48 h
Summary of the method: (§4)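 Cells were seeded at 2.5×10^4 cells/mL and treated after 24 h with vehicle (0.1% v/v ethanol) or a dose range (0.1–20 μM) for 48 h at 37 °C in 5% CO2. Media-only blanks were subtracted, and viability is given as % of vehicle. Sextuplicate wells, three independent experiments.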

Jurkat [6] = assay: Antiproliferative activity in human Jurkat cells assessed as cell viability after 48 hrs by alamarBlue assay; assay type: functional, cell-based
Summary of the method: as §4, with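 “CO2. AlamarBlue was added 5 h before the end and read as fluorescence (ex 544/em 590 nm).” for “CO2.”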

MCF-10A = assay: Cytotoxicity in human MCF10A cells at 10 uM after 24 to 48 hrs by alamarBlue assay; assay type: cell-based
Summary of the method: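 MCF-10a cells were grown in DMEM/F12 with 5% horse serum, EGF, hydrocortisone, cholera toxin and insulin. They were treated at 1, 5, 10 or 20 μM for 48 h. Read-out was alamarBlue fluorescence, blank-subtracted and expressed as % of ethanol vehicle control. Mean of three independent experiments; unpaired two-tailed t-test.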

MCF7 [7] = assay: Induction of reactive oxygen species generation in human MCF7 cells assessed as decrease in cell viability at 1 to 20 uM in presence of N-acetyl cysteine after 48 hrs by alamarBlue assay; assay type: functional, cell-based; summary of the method: as §1
MCF7 [8] = assay: Cell cycle arrest in human MCF7 cells assessed as G0/G1 phase accumulation at 20 uM after 48 hrs by propidium iodide staining based flow cytometry; assay type: functional; summary of the method: as §2
MCF7 [9] = assay: Cell cycle arrest in human MCF7 cells assessed as G0/G1 phase accumulation at 20 uM after 24 hrs by propidium iodide staining based flow cytometry; assay type: functional; summary of the method: as §2
MCF7 [10] = assay: Cell cycle arrest in human MCF7 cells assessed as G0/G1 phase accumulation at 10 uM after 48 hrs by propidium iodide staining based flow cytometry; assay type: functional; summary of the method: as §2
MCF7 [11] = assay: Cell cycle arrest in human MCF7 cells assessed as G2/M phase accumulation at 5 uM after 24 hrs by propidium iodide staining based flow cytometry; assay type: functional; summary of the method: as §2
MCF7 [12] = assay: Cell cycle arrest in human MCF7 cells assessed as G2/M phase accumulation at 10 uM after 24 hrs by propidium iodide staining based flow cytometry; assay type: functional; summary of the method: as §2
MCF7 [13] = assay: Cell cycle arrest in human MCF7 cells assessed as G2/M phase accumulation at 5 uM after 48 hrs by propidium iodide staining based flow cytometry; assay type: functional; summary of the method: as §2
MCF7 [14] = assay: Cell cycle arrest in human MCF7 cells assessed as G2/M phase accumulation at 10 uM after 48 hrs by propidium iodide staining based flow cytometry; assay type: functional; summary of the method: as §2
MCF7 [15] = assay: Cell cycle arrest in human MCF7 cells assessed as sub G0/G1 phase accumulation at 10 uM after 48 hrs by propidium iodide staining based flow cytometry; assay type: functional; summary of the method: as §2
MCF7 [16] = assay: Cell cycle arrest in human MCF7 cells assessed as sub G0/G1 phase accumulation at 20 uM after 48 hrs by propidium iodide staining based flow cytometry; assay type: functional; summary of the method: as §2
MCF7 [17] = assay: Induction of apoptosis in human MCF7 cells assessed as downregulation of Mcl-1 expression at 10 uM after 72 hrs by Western blot method; assay type: functional, cell-based; summary of the method: as §3
Bos taurus = species on record: Bos taurus; assay: Induction of bovine tubulin depolymerization at 25 uM measured every 30 secs for 60 mins by spectrophotometry
Summary of the method: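 Purified tubulin plus GTP was incubated at 37 °C with test agent or 1% ethanol vehicle. Assembly was followed as absorbance (light scattering) at 340 nm every 30 s for 60 min. Mean of three experiments run in duplicate.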

Homo sapiens [18] = species on record: Homo sapiens; assay: Disruption of microtubule network in human MCF7 cells at 20 uM after 16 hrs by immunofluorescence analysis; assay type: cell-based
Summary of the method: (§5)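 MCF-7 cells were seeded at 1×10^5 cells/mL on chamber slides and treated for 16 h (vehicle 1% ethanol). Cells were fixed 20 min in 4% paraformaldehyde, permeabilised in 0.5% Triton X-100 and blocked in 5% BSA/PBST. Staining used anti-α-tubulin–FITC (DM1A) for 2 h at rt, then Alexa Fluor 488 for 1 h, with DAPI counterstain. Imaging was by confocal microscopy; three independent experiments.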

MCF7 [19] = assay: Cytotoxicity against human MCF7 cells after 24 hrs by MTT assay; assay type: functional, cell-based; conditions: MCF7, 24 h
Homo sapiens [20] = species on record: Homo sapiens; assay: Induction of microtubule depolymerization in human MCF7 cells at 10 uM after 16 hrs by immunofluorescence analysis; assay type: cell-based; summary of the method: as §5
Homo sapiens [21] = species on record: Homo sapiens; assay: Binding affinity to colchicine-binding site of beta tubulin in human MCF7 cells assessed as inhibition of formation of protein-N,N'-Ethylene-bis(iodoacetamide) adduct at 40 uM after 2 hrs by Western blot method; assay type: cell-based
Summary of the method: (§6)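 MCF-7 or HT-29 cells were exposed to test agent or ethanol vehicle (0.1% v/v) for 2 h, with MCF-7 seeded at 1×10^6 cells/well overnight beforehand. Selected samples then received N,N'-ethylene-bis(iodoacetamide) for a further 1.5 h. Cells were washed in cold PBS, lysed in Laemmli buffer and run on SDS-PAGE. Three independent experiments.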

Homo sapiens [22] = species on record: Homo sapiens; assay: Binding affinity to colchicine-binding site of beta tubulin in human HT-29 cells assessed as inhibition of formation of protein-N,N'-Ethylene-bis(iodoacetamide) adduct at 40 uM after 2 hrs by Western blot method; assay type: cell-based; summary of the method: as §6
MCF7 [23] = assay: Induction of reactive oxygen species generation in human MCF7 cells assessed as decrease in cell viability at 1 to 20 uM in presence of trolox after 48 hrs by alamarBlue assay; assay type: functional, cell-based; summary of the method: as §1
Homo sapiens [24] = species on record: Homo sapiens; assay: Induction of tubulin depolymerization in human MCF7 cells at 5 to 20 uM after 4 hrs by Western blot method; assay type: cell-based
Summary of the method: (§7)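 MCF-7 (1×10^6/well) or Jurkat cells were treated for 4 h with 1–20 μM or 0.1% ethanol. Cells were lysed in microtubule-preserving buffer (0.1 M PIPES pH 6.9, 2 M glycerol, 5 mM MgCl2, 2 mM EGTA, 0.5% Triton X-100, 4 μM paclitaxel) and centrifuged at 20,000g for 45 min. Soluble (supernatant) and polymer (pellet) fractions, 30 μg protein each, were immunoblotted for α-tubulin with a GAPDH loading control. Three experiments.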

Homo sapiens [25] = species on record: Homo sapiens; assay: Induction of tubulin depolymerization in human Jurkat cells at 5 to 20 uM after 4 hrs by Western blot method; assay type: cell-based; summary of the method: as §7
Homo sapiens [26] = species on record: Homo sapiens; assay: Effect on tubulin polymerization in human MCF7 cells at 1; assay type: cell-based; summary of the method: as §7
Homo sapiens [27] = species on record: Homo sapiens; assay: Effect on tubulin polymerization in human Jurkat cells at 1; assay type: cell-based; summary of the method: as §7
Jurkat [28] = assay: Cytotoxicity against human Jurkat cells after 24 hrs by MTT assay; assay type: functional, cell-based
MCF7 [29] = assay: Cell cycle arrest in human MCF7 cells assessed as G2/M phase accumulation at 20 uM after 24 hrs by propidium iodide staining based flow cytometry
MCF7 [30] = assay: Cell cycle arrest in human MCF7 cells assessed as G2/M phase accumulation at 20 uM after 48 hrs by propidium iodide staining based flow cytometry

SMILES: COc1cc2c(c(OC)c1OC)-c1ccc(OC)c(=O)cc1[C@@H](NC(C)=O)CC2
- Activity (MCF7 [1]): inactive

SMILES: COc1cc(/C=C/C(=O)c2ccccc2)cc(OC)c1OC
- Activity (MCF7 [2]): inactive

SMILES: COc1cc(C(=O)/C=C/c2ccc(N(C)C)cc2)cc(OC)c1OC
- Activity (MCF7 [2]): inactive

SMILES: COc1cc(/C=C/C(=O)N2CCC=CC2=O)cc(OC)c1OC [PIPLARTINE]
- Activity (MCF7 [3]): 16%
- Activity (MCF7 [4]): Active
- pIC50 (MCF7 [5]): 5.92
- pIC50 (Jurkat [6]): 5.85
- Activity (MCF-10A): 90%
- Activity (MCF7 [7]): inactive
- Activity (MCF7 [8]): 19%
- Activity (MCF7 [9]): 15%
- Activity (MCF7 [10]): 21%
- Activity (MCF7 [11]): 13%
- Activity (MCF7 [12]): 16%
- Activity (MCF7 [13]): 6%
- Activity (MCF7 [14]): 15%
- Activity (MCF7 [15]): 4.3%
- Activity (MCF7 [16]): 4.9%
- Activity (MCF7 [17]): Active
- Activity (Bos taurus): Active
- Activity (Homo sapiens [18]): Active
- pIC50 (MCF7 [19]): 5.10
- Activity (Homo sapiens [20]): Active
- inhibition (Homo sapiens [21]): inactive
- inhibition (Homo sapiens [22]): inactive
- Activity (MCF7 [23]): Active
- Activity (Homo sapiens [24]): Active
- Activity (Homo sapiens [25]): Active
- Activity (Homo sapiens [26]): inactive
- Activity (Homo sapiens [27]): inactive
- pIC50 (Jurkat [28]): 5.30
- Activity (MCF7 [29]): 12%
- Activity (MCF7 [30]): 10%

SMILES: COc1ccc(OC)c(C(=O)/C(C)=C/c2ccc(N(C)C)cc2)c1
- Activity (MCF7 [2]): inactive
